ASAP1 inh: inhibitors of human ASAP1 ArfGAP activity, primary screen, biochemical, fluorescence polarization | Arf-GAP with SH3 domain, ANK repeat and PH domain-containing protein 1 (Homo sapiens), … | ASAP1-stimulated ARF1 GTP hydrolysis, GDP FP detection | inhibition, % at 16.5 µM | hit rate 0.19% among 360,000; in the data active = inhibition above about 25%
Target sequence (Q9ULH1 325-724 limits assumed): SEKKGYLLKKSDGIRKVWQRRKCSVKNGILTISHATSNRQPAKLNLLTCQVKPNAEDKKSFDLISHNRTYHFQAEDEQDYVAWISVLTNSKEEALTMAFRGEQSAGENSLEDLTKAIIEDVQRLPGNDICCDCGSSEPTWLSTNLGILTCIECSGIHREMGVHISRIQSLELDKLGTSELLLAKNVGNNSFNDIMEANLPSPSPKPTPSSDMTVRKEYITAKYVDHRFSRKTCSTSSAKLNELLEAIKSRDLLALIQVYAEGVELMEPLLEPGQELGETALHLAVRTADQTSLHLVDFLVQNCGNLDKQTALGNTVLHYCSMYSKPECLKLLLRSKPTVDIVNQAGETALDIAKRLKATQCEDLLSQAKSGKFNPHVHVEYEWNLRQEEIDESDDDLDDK
ARFGAP1 inh: inhibitors of rat ARFGAP1 GAP activity, primary screen, biochemical, fluorescence polarization, GDP tracer; ADP-ribosylation factor GTPase-activating protein 1 (Rattus norvegicus), Q62848; Arfgap1-stimulated ARF1 GTP hydrolysis, GDP FP detection; inhibition, % at 16.5 µM; hit rate 0.26% among 360,000; AID 651572, 2012;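 active = inhibition above a per-plate limit, mean inhibition of low control wells plus 3 SD, cut at about 25% in these data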
Target sequence (Q62848 1-136 limits assumed): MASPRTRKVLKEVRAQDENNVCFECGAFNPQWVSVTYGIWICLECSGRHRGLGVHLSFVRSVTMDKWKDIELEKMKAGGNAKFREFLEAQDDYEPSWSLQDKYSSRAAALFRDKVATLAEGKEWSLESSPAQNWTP
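Material – truncated rat Arfgap1 GAP domain · Buffer or medium – HEPES-based buffer, pH 7.5 · Reagent – human ARF1(Δ1-17)-GTP substrate · Dosing – 16.5 µM single point, 1.26% DMSO · Schedule – GTP hydrolysis reaction 2 h at 25 °C · Technique – GDP detection by fluorescence polarization · Benchmarks – No-Arfgap1 wells (100%) versus DMSO full-reaction wells (0%) · Repeats – single replicate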
MsrA inhibitor: bovine MsrA enzyme inhibitors, primary screen, biochemical, absorbance, HTS | hit rate 0.75% among 360,000 | inhibition, % at 15.5 µM | purified bovine MsrA, absorbance read-out | AID 651718, 2012; in the data active = inhibition above about 4.5%
MsrA act: bovine MsrA enzyme activators, primary screen, biochemical, absorbance, HTS; purified bovine MsrA, absorbance read-out; activation, % at 10.6 µM; hit rate 0.3% among 360,000; AID 602163, 2012; in the data active = activation above about 7.5%
A number is an active result. Hits are enriched below; roughly 1.4% of the tested compounds scored in any of these assays.

CC(C(=O)NCCN1C(=O)S/C(=C\c2cccnc2)C1=O)N1C(=O)c2ccccc2C1=O (configuration not stated) was read as ASAP1 inh inactive, ARFGAP1 inh inactive, MsrA inhibitor 4.6 and MsrA act inactive.
`CCc1cnc(Nc2nc(C(N)Cc3ccc(F)cc3)cs2)nc1` (configuration not stated) gave ASAP1 inh inactive, ARFGAP1 inh inactive, MsrA inhibitor inactive and MsrA act inactive.
For COc1ccc(/C=C2\CCOC2=O)cc1 the results were ASAP1 inh inactive, ARFGAP1 inh inactive, MsrA inhibitor inactive and MsrA act inactive.
C#Cc1cccc(Nc2nc(NCc3ccccc3)nc3ccsc23)c1 was read as ASAP1 inh inactive, ARFGAP1 inh inactive, MsrA inhibitor 13 and MsrA act inactive.
For CCOC(=O)Nc1ccc2c(COC(=O)C(NS(=O)(=O)c3ccc(Cl)cc3)C(C)O)cc(=O)oc2c1 (configuration not stated) the results were ASAP1 inh inactive, ARFGAP1 inh inactive, MsrA inhibitor 4.6 and MsrA act inactive.
Screening COc1ccc(-c2ccc3c(n2)CCCN3S(=O)(=O)c2ccc(C#N)cc2)cc1 returned ASAP1 inh inactive, ARFGAP1 inh inactive and MsrA inhibitor inactive.
Screening CC(=O)N1CCc2c(sc(NC(=O)c3cccc(N4C(=O)CCC4=O)c3)c2C(N)=O)C1 returned ASAP1 inh inactive, ARFGAP1 inh inactive, MsrA inhibitor 4.8 and MsrA act inactive.
Screening c1ccc(CNc2nc(NCC3CC3)nc3cc(-c4ccccc4)sc23)cc1 returned ASAP1 inh inactive, ARFGAP1 inh inactive, MsrA inhibitor inactive and MsrA act inactive.
For COc1ccc(/C=N/NC(=O)c2nnn(-c3nonc3N)c2-c2cccs2)cc1OC the results were ASAP1 inh inactive, ARFGAP1 inh inactive, MsrA inhibitor 4.6 and MsrA act inactive.
`CC(C)(C)c1ccc(/C=C2\CCn3c2nc2cc(C(=O)O)ccc2c3=O)cc1` gave MsrA act inactive.
Screening CCN(CC)CC(C)(C)C(=O)/C=C/c1ccc(/C=C/C(=O)C(C)(C)CN(CC)CC)cc1 returned ASAP1 inh inactive, ARFGAP1 inh inactive, MsrA inhibitor 12 and MsrA act inactive.
Cc1c(NC(=O)COc2c(F)c(F)c(F)c(F)c2F)c(=O)n(-c2ccccc2)n1C was read as ASAP1 inh inactive, ARFGAP1 inh 26.5, MsrA inhibitor inactive and MsrA act inactive.
`O=C(N/N=C/C(Cl)=C/c1ccc([N+](=O)[O-])cc1)C(=O)Nc1ccc(C(=O)O)cc1` gave ASAP1 inh inactive, ARFGAP1 inh inactive, MsrA inhibitor inactive and MsrA act inactive.
N#C/C(=C(/O)c1ccccc1F)c1nc2cc(C(F)(F)F)ccc2s1 was read as ASAP1 inh inactive, ARFGAP1 inh inactive, MsrA inhibitor 4.7 and MsrA act inactive.
For COc1ccc(/C=N/NC(=S)NC2CCS(=O)(=O)C2)cc1OC (configuration not stated) the results were ASAP1 inh inactive, ARFGAP1 inh inactive, MsrA inhibitor 6.0 and MsrA act inactive.
`O=C(Nc1nc(-c2cccs2)c(-c2ccccc2)s1)c1ccco1` gave ASAP1 inh inactive, ARFGAP1 inh 34, MsrA inhibitor inactive and MsrA act inactive.
Screening O=C(NCCC1CCCCN1S(=O)(=O)c1ccc(F)cc1)C(=O)NCc1cccnc1 (configuration not stated) returned ASAP1 inh inactive, ARFGAP1 inh inactive, MsrA inhibitor inactive and MsrA act inactive.
O=C(Nc1cccnc1)c1ccc([N+](=O)[O-])s1 was read as ASAP1 inh inactive, ARFGAP1 inh inactive, MsrA inhibitor inactive and MsrA act 13.4.
`CN(C)CCCNc1nc(-c2ccc(Cl)cc2)nc2ccccc12` gave ASAP1 inh inactive, ARFGAP1 inh inactive, MsrA inhibitor 6.0 and MsrA act inactive.
CC(=O)c1cccc(NC(=O)CC2S/C(=N/N=C/c3ccccc3)NC2=O)c1 (configuration not stated) was read as ASAP1 inh inactive, ARFGAP1 inh inactive, MsrA inhibitor inactive and MsrA act inactive.
Screening NC(=O)c1ccc(NC(=O)COC(=O)CC2Sc3ccccc3NC2=O)cc1 (configuration not stated) returned ASAP1 inh inactive, ARFGAP1 inh inactive, MsrA inhibitor inactive and MsrA act inactive.
`O=C(CSc1ccc2nnc(-c3ccccn3)n2n1)Nc1ccc(F)cc1F` gave ASAP1 inh inactive, ARFGAP1 inh inactive, MsrA inhibitor inactive and MsrA act inactive.
`O=C(Nc1cccnc1)C1CC(=O)N(c2ccc(F)cc2)C1` (configuration not stated) gave ASAP1 inh inactive, ARFGAP1 inh inactive, MsrA inhibitor inactive and MsrA act inactive.
For C[C@@H]1OC(C2CCCCC2)N(C)[C@H]2C[C@H]3c4[nH]c5c(-c6ccccc6)cccc5c4CCN3C(=O)[C@@H]12 (some centres not stated) the results were ASAP1 inh inactive, ARFGAP1 inh inactive and MsrA inhibitor inactive.
`Cc1ccc(NS(=O)(=O)c2ccc(NC(=O)c3cccs3)cc2)cc1` gave ASAP1 inh inactive, ARFGAP1 inh inactive, MsrA inhibitor inactive and MsrA act 8.2.
For Cc1cc2nc3ccc(=[N+](C)C)cc-3sc2cc1N the results were MsrA act 18.8.
O=C(NCCN1CCOCC1)c1cccc(S(=O)(=O)NCc2ccccc2)c1 was read as ASAP1 inh inactive, ARFGAP1 inh inactive, MsrA inhibitor inactive and MsrA act inactive.
Screening CCc1ccc2[nH]c(=O)c(CN(Cc3ccc(F)cc3)C(c3nnnn3CCN3CCOCC3)C(C)C)cc2c1 (configuration not stated) returned MsrA act 8.6.
COc1ccc(-c2ccc3c(=O)cc(-c4ccsc4)oc3c2)cn1 was read as ASAP1 inh 26, ARFGAP1 inh 36, MsrA inhibitor inactive and MsrA act inactive.
C=CCN1CC(COc2ccc(OC)cc2)OCCS1(=O)=O (configuration not stated) was read as ASAP1 inh inactive, ARFGAP1 inh inactive and MsrA inhibitor inactive.
For COc1ccc(/C=N/NC(=O)c2ccc(NC(=O)c3cccc([N+](=O)[O-])c3)cc2)c(C(=O)O)c1OC the results were ASAP1 inh inactive, ARFGAP1 inh inactive, MsrA inhibitor 4.6 and MsrA act inactive.
Cn1cc(C(=O)Nc2ccc(F)c(F)c2)cn1 was read as ASAP1 inh inactive, ARFGAP1 inh inactive, MsrA inhibitor inactive and MsrA act inactive.
For CCCC(=O)OCC1CN(Cc2ccco2)S(=O)(=O)c2c(F)cccc2O1 (configuration not stated) the results were ASAP1 inh inactive, ARFGAP1 inh inactive, MsrA inhibitor inactive and MsrA act inactive.
Screening CC1(C)Cc2c(c(=S)nc(-c3ccccc3)n2CCN2CCOCC2)CO1 returned ASAP1 inh inactive, ARFGAP1 inh inactive, MsrA inhibitor 4.6 and MsrA act inactive.
`O=C1NC[C@@H](c2ccccc2)OC(=O)[C@@H](Cc2ccc(F)cc2)CC/C=C/C[C@@H]1CC(=O)N(CCO)Cc1ccccc1` gave ASAP1 inh inactive, ARFGAP1 inh inactive, MsrA inhibitor inactive and MsrA act inactive.

Assay outcomes (PubChem)
